From ChEMBL document CHEMBL4811229, “Leveraging Peptaibol Biosynthetic Promiscuity for Next-Generation Antiplasmodial Therapeutics” (J Nat Prod, 2021)
Where a SMILES comes first, the peptide text is derived from it. [ ]: non-standard residue; d: D form. Leu(ol) = CC(C)C[C@H](N)CO; dIva = CC[C@@](C)(N)C(=O)O; Aib = CC(C)(N)C(=O)O

Tests used:
[1] = tested on: Plasmodium falciparum; experiment: Antiplasmodial activity against multidrug-resistant Plasmodium falciparum Dd2 infected in human A-positive erythrocytes assessed as reduction in parasitemia incubated for 72 hrs by fluorescence-based SYBR-Green-1 assay; assay type: functional, organism-based; details: Dd2, Erythrocyte
[2] = tested on: HepG2; experiment: Cytotoxicity against human HepG2 cells assessed as decrease in cell viability measured after 48 hrs by MTS assay; assay type: cell-based; details: HepG2, 48 h
Outline: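 After 48 h at 37 °C and 5% CO2, MTS was added for 4 h and absorbance read at 490 nm. Values were normalized to Triton X-100-lysed wells (0% growth) and untreated wells. EC50 is the mean of triplicate experiments.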

[3] = Selectivity index, ratio of EC50 for human HepG2 cells to EC50 for antiplasmodial activity against multidrug-resistant Plasmodium falciparum Dd2 infected in human A-positive erythrocytes; assay type: toxicity, cell-based; details: read-out: Ratio EC50

Row | SMILES | EC50 [1] [nM] | EC50 [2] [µM] | selectivity ratio [3]
1 | CC[C@@](C)(NC(=O)[C@@H]1CCCN1C(=O)C(C)(C)NC(=O)[C@@H](NC(=O)[C@H](CO)NC(=O)[C@@H]1CCCN1C(=O)C(C)(C)NC(=O)[C@H](CC(C)C)NC(=O)[C@H](CC(N)=O)NC(=O)C(C)(C)NC(C)=O)C(C)C)C(=O)N[C@@H](CC(C)C)C(=O)NC(C)(C)C(=O)N1CCC[C@H]1C(=O)N[C@H](CO)CC(C)C (HELM PEPTIDE1{[ac].[Aib].N.L.[Aib].P.S.V.[Aib].P.[CC[C@@](C)(N[*:1])C(=O)[*:2]].L.[Aib].P.[CC(C)C[C@@H](CO)N[*:1]]}$$$$V2.0) | 560 | > 25 | > 45
2 | CC(=O)NC(C)(C)C(=O)N[C@@H](CC(N)=O)C(=O)N[C@@H](CC(C)C)C(=O)NC(C)(C)C(=O)N1CCC[C@H]1C(=O)N[C@@H](CO)C(=O)N[C@H](C(=O)NC(C)(C)C(=O)N1CCC[C@H]1C(=O)NC(C)(C)C(=O)N[C@@H](CC(C)C)C(=O)NC(C)(C)C(=O)N1CCC[C@H]1C(=O)N[C@H](CO)CC(C)C)C(C)C (HELM PEPTIDE1{[ac].[Aib].N.L.[Aib].P.S.V.[Aib].P.[Aib].L.[Aib].P.[CC(C)C[C@@H](CO)N[*:1]]}$$$$V2.0) | 710 | > 25 | > 35
3 | CC[C@H](C)[C@H](NC(=O)[C@H](CC(C)C)NC(=O)[C@H](CCC(N)=O)NC(=O)[C@@](C)(CC)NC(C)=O)C(=O)NC(C)(C)C(=O)N1CCC[C@H]1C(=O)N[C@](C)(CC)C(=O)N[C@@H](CC(C)C)C(=O)NC(C)(C)C(=O)N1CCC[C@H]1C(=O)N[C@H](CO)CC(C)C (Ac-[dIva]QLI[Aib]P[dIva]L[Aib]P[Leu(ol)]) |  |  | > 250
4 | CC[C@H](C)[C@H](NC(=O)C(C)(C)NC(=O)[C@H](CCC(N)=O)NC(=O)C(C)(C)NC(=O)C(C)(C)NC(=O)[C@H](C)NC(=O)[C@H](C)NC(=O)[C@H](C)NC(=O)C(C)(C)NC(C)=O)C(=O)NC(C)(C)C(=O)NCC(=O)N[C@@H](CC(C)C)C(=O)NC(C)(C)C(=O)N1CCC[C@H]1C(=O)N[C@H](C(=O)NC(C)(C)C(=O)N[C@](C)(CC)C(=O)N[C@@H](CCC(N)=O)C(=O)N[C@@H](CCC(N)=O)C(=O)N[C@H](CO)Cc1ccccc1)C(C)C | 520 | 3.35 | 6
5 | CC[C@H](C)[C@H](NC(=O)[C@H](C)NC(=O)[C@@H]1CCCN1C(=O)C(C)(C)NC(=O)[C@H](CC(C)C)NC(=O)[C@H](CCC(N)=O)NC(=O)[C@@](C)(CC)NC(C)=O)C(=O)NC(C)(C)C(=O)N1CCC[C@H]1C(=O)N[C@](C)(CC)C(=O)N[C@@H](CC(C)C)C(=O)NC(C)(C)C(=O)N1CCC[C@H]1C(=O)N[C@H](CO)CC(C)C (Ac-[dIva]QL[Aib]PAI[Aib]P[dIva]L[Aib]P[Leu(ol)]) |  | > 25 | > 76
6 | CC[C@H](C)[C@H](NC(=O)[C@H](CO)NC(=O)[C@@H]1CCCN1C(=O)C(C)(C)NC(=O)[C@H](CC(C)C)NC(=O)[C@H](CC(N)=O)NC(=O)[C@@](C)(CC)NC(C)=O)C(=O)NC(C)(C)C(=O)N1CCC[C@H]1C(=O)NC(C)(C)C(=O)N[C@@H](CC(C)C)C(=O)NC(C)(C)C(=O)N1CCC[C@H]1C(=O)N[C@H](CO)CC(C)C (HELM PEPTIDE1{[ac].[CC[C@@](C)(N[*:1])C(=O)[*:2]].N.L.[Aib].P.S.I.[Aib].P.[Aib].L.[Aib].P.[CC(C)C[C@@H](CO)N[*:1]]}$$$$V2.0) |  |  | > 43
7 | CC[C@@](C)(NC(C)=O)C(=O)N[C@@H](CC(N)=O)C(=O)N[C@@H](CC(C)C)C(=O)NC(C)(C)C(=O)N1CCC[C@H]1C(=O)N[C@@H](CO)C(=O)N[C@H](C(=O)NC(C)(C)C(=O)N1CCC[C@H]1C(=O)NC(C)(C)C(=O)N[C@@H](CC(C)C)C(=O)NC(C)(C)C(=O)N1CCC[C@H]1C(=O)N[C@H](CO)CC(C)C)C(C)C (HELM PEPTIDE1{[ac].[CC[C@@](C)(N[*:1])C(=O)[*:2]].N.L.[Aib].P.S.V.[Aib].P.[Aib].L.[Aib].P.[CC(C)C[C@@H](CO)N[*:1]]}$$$$V2.0) |  |  | > 40
8 | CC[C@H](C)[C@H](NC(=O)[C@H](CC(C)C)NC(=O)[C@H](CC(N)=O)NC(=O)C(C)(C)NC(C)=O)C(=O)NC(C)(C)C(=O)N1CCC[C@H]1C(=O)N[C@](C)(CC)C(=O)N[C@@H](CC(C)C)C(=O)NC(C)(C)C(=O)N1CCC[C@H]1C(=O)N[C@H](CO)CC(C)C (HELM PEPTIDE1{[ac].[Aib].N.L.I.[Aib].P.[CC[C@@](C)(N[*:1])C(=O)[*:2]].L.[Aib].P.[CC(C)C[C@@H](CO)N[*:1]]}$$$$V2.0) | 720 | > 25 | > 35
9 | CC[C@H](C)[C@H](NC(=O)[C@H](C)NC(=O)[C@@H]1CCCN1C(=O)C(C)(C)NC(=O)[C@H](CC(C)C)NC(=O)[C@H](CCC(N)=O)NC(=O)C(C)(C)NC(C)=O)C(=O)NC(C)(C)C(=O)N1CCC[C@H]1C(=O)NC(C)(C)C(=O)N[C@@H](CC(C)C)C(=O)N[C@](C)(CC)C(=O)N1CCC[C@H]1C(=O)N[C@H](CO)CC(C)C | 630 | > 25 | > 40
10 | CC[C@H](C)[C@H](NC(=O)[C@H](CO)NC(=O)[C@@H]1CCCN1C(=O)C(C)(C)NC(=O)[C@H](CC(C)C)NC(=O)[C@H](CCC(N)=O)NC(=O)C(C)(C)NC(C)=O)C(=O)NC(C)(C)C(=O)N1CCC[C@H]1C(=O)NC(C)(C)C(=O)N[C@@H](CC(C)C)C(=O)NC(C)(C)C(=O)N1CCC[C@H]1C(=O)N[C@H](CO)CC(C)C (HELM PEPTIDE1{[ac].[Aib].Q.L.[Aib].P.S.I.[Aib].P.[Aib].L.[Aib].P.[CC(C)C[C@@H](CO)N[*:1]]}$$$$V2.0) |  |  | > 14
11 | CC[C@H](C)[C@H](NC(=O)[C@H](CO)NC(=O)[C@@H]1CCCN1C(=O)C(C)(C)NC(=O)[C@H](CC(C)C)NC(=O)[C@H](CC(N)=O)NC(=O)[C@@](C)(CC)NC(C)=O)C(=O)NC(C)(C)C(=O)N1CCC[C@H]1C(=O)N[C@](C)(CC)C(=O)N[C@@H](CC(C)C)C(=O)NC(C)(C)C(=O)N1CCC[C@H]1C(=O)N[C@H](CO)CC(C)C (Ac-[dIva]NL[Aib]PSI[Aib]P[dIva]L[Aib]P[Leu(ol)]) |  |  | > 48
12 | CCCCCCCC(=O)NC(C)(C)C(=O)NCC(=O)N[C@@H](CC(C)C)C(=O)NC(C)(C)C(=O)NCC(=O)NCC(=O)N[C@@H](CC(C)C)C(=O)NC(C)(C)C(=O)NCC(=O)N[C@H](C(=O)N[C@H](CO)CC(C)C)[C@@H](C)CC | 930 | 8.09 | 9
13 | CC[C@H](C)[C@H](NC(=O)[C@H](C)NC(=O)[C@@H]1CCCN1C(=O)C(C)(C)NC(=O)[C@H](CC(C)C)NC(=O)[C@H](CCC(N)=O)NC(=O)[C@@](C)(CC)NC(C)=O)C(=O)NC(C)(C)C(=O)N1CCC[C@H]1C(=O)NC(C)(C)C(=O)N[C@@H](CC(C)C)C(=O)NC(C)(C)C(=O)N1CCC[C@H]1C(=O)N[C@H](CO)CC(C)C (HELM PEPTIDE1{[ac].[CC[C@@](C)(N[*:1])C(=O)[*:2]].Q.L.[Aib].P.A.I.[Aib].P.[Aib].L.[Aib].P.[CC(C)C[C@@H](CO)N[*:1]]}$$$$V2.0) |  |  | > 78
14 | CCCCCCCC(=O)NC(C)(C)C(=O)NCC(=O)N[C@@H](CC(C)C)C(=O)NC(C)(C)C(=O)NCC(=O)NCC(=O)N[C@@H](CC(C)C)C(=O)NC(C)(C)C(=O)NCC(=O)N[C@@H](CC(C)C)C(=O)N[C@H](CO)CC(C)C (HELM PEPTIDE1{[CCCCCCCC(=O)[*:2]].[Aib].G.L.[Aib].G.G.L.[Aib].G.L.[CC(C)C[C@@H](CO)N[*:1]]}$$$$V2.0) |  |  | > 11
15 | CC[C@H](C)[C@H](NC(=O)[C@H](CO)NC(=O)[C@@H]1CCCN1C(=O)C(C)(C)NC(=O)[C@H](CC(C)C)NC(=O)[C@H](CC(N)=O)NC(=O)C(C)(C)NC(C)=O)C(=O)NC(C)(C)C(=O)N1CCC[C@H]1C(=O)NC(C)(C)C(=O)N[C@@H](CC(C)C)C(=O)N[C@](C)(CC)C(=O)N1CCC[C@H]1C(=O)N[C@H](CO)CC(C)C | 520 | > 25 | > 48
16 | CC[C@H](C)[C@H](NC(=O)[C@H](C)NC(=O)[C@@H]1CCCN1C(=O)C(C)(C)NC(=O)[C@H](CC(C)C)NC(=O)[C@H](CC(N)=O)NC(=O)[C@@](C)(CC)NC(C)=O)C(=O)NC(C)(C)C(=O)N1CCC[C@H]1C(=O)N[C@](C)(CC)C(=O)N[C@@H](CC(C)C)C(=O)NC(C)(C)C(=O)N1CCC[C@H]1C(=O)N[C@H](CO)CC(C)C (Ac-[dIva]NL[Aib]PAI[Aib]P[dIva]L[Aib]P[Leu(ol)]) |  |  | > 40
17 | CCCCCCCC(=O)NC(C)(C)C(=O)NCC(=O)N[C@@H](CC(C)C)C(=O)NC(C)(C)C(=O)NCC(=O)NCC(=O)N[C@H](C(=O)NC(C)(C)C(=O)NCC(=O)N[C@@H](CC(C)C)C(=O)N[C@H](CO)CC(C)C)C(C)C (HELM PEPTIDE1{[CCCCCCCC(=O)[*:2]].[Aib].G.L.[Aib].G.G.V.[Aib].G.L.[CC(C)C[C@@H](CO)N[*:1]]}$$$$V2.0) |  |  | > 28
18 | CC[C@H](C)[C@H](NC(=O)[C@H](C)NC(=O)[C@@H]1CCCN1C(=O)C(C)(C)NC(=O)[C@H](CC(C)C)NC(=O)[C@H](CCC(N)=O)NC(=O)C(C)(C)NC(C)=O)C(=O)NC(C)(C)C(=O)N1CCC[C@H]1C(=O)NC(C)(C)C(=O)N[C@@H](CC(C)C)C(=O)NC(C)(C)C(=O)N1CCC[C@H]1C(=O)N[C@H](CO)CC(C)C (HELM PEPTIDE1{[ac].[Aib].Q.L.[Aib].P.A.I.[Aib].P.[Aib].L.[Aib].P.[CC(C)C[C@@H](CO)N[*:1]]}$$$$V2.0) |  |  | > 86
19 | CCCCCCCC(=O)NC(C)(C)C(=O)NCC(=O)N[C@@H](CC(C)C)C(=O)NC(C)(C)C(=O)NCC(=O)NCC(=O)N[C@H](C(=O)NC(C)(C)C(=O)NCC(=O)N[C@H](C(=O)N[C@H](CO)CC(C)C)[C@@H](C)CC)C(C)C |  |  | > 8
20 | CCCCCCCC(=O)NC(C)(C)C(=O)NCC(=O)N[C@@H](CC(C)C)C(=O)NC(C)(C)C(=O)NCC(=O)NCC(=O)N[C@H](C(=O)NC(C)(C)C(=O)NCC(=O)N[C@H](C(=O)N[C@H](CO)CC(C)C)C(C)C)C(C)C |  |  | > 10
